Reference: paper PMC9137328 (Bioorganic chemistry, 2020)
“Also recorded” adds a separate entry of the source. Read-outs that look alike come from different tables or passages of the source. Each block holds one molecule with its values, some of them ahead of it.

Legend:
ERRγ [1] = molecular target: T1, ERRγ (Homo sapiens, UniProt P62508); experiment: Cell-based; details: for ERRγ activity (in words): HEK293 co-transfection luciferase
T1 sequence (P62508 1-458): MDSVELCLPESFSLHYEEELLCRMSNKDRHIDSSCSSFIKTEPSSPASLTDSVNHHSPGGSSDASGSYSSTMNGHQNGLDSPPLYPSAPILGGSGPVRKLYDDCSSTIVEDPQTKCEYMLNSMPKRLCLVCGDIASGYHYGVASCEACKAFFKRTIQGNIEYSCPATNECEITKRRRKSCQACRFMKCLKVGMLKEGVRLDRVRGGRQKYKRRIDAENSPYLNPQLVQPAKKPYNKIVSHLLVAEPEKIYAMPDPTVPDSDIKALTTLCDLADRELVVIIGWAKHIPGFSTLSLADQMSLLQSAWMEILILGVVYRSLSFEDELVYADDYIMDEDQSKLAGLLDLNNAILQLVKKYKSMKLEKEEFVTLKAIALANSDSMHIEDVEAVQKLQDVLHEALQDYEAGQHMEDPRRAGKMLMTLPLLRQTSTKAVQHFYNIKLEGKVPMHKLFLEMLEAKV

ERRα [2] = molecular target: T2, ERRα (Homo sapiens, UniProt P11474); experiment: Cell-based; details: for ERRα activity (in words): HEK293 co-transfection luciferase
T2 sequence (P11474 1-423): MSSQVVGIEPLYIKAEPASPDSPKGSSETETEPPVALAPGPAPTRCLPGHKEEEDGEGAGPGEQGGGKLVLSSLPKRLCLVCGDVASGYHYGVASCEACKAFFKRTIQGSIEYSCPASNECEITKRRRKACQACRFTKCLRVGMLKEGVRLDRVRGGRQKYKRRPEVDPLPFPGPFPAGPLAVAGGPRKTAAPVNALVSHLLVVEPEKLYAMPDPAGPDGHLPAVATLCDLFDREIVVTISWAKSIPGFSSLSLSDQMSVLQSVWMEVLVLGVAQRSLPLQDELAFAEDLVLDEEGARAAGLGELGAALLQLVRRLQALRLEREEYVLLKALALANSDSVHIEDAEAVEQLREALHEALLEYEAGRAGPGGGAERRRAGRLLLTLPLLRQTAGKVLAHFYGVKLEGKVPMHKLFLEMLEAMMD

ERRβ [3] = molecular target: T3, ERRβ (Homo sapiens, UniProt O95718); experiment: Cell-based co-transfection ERR responsive luciferase reporter assay, ERRβ
T3 sequence (O95718 1-433): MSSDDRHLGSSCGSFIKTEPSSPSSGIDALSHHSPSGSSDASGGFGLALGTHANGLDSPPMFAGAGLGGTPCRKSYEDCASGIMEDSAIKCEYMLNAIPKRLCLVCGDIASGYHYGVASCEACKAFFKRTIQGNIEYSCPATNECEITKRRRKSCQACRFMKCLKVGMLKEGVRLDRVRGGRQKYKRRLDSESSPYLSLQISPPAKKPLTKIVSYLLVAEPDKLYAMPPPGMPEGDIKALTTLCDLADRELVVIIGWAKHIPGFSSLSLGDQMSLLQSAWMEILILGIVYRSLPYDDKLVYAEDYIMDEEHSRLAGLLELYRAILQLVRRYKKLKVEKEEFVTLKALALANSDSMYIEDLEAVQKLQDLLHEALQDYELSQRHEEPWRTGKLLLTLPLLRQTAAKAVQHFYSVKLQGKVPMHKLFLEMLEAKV

ERRα [4] = molecular target: T2, ERRα; details: cited from earlier work
ERRβ [5] = molecular target: T3, ERRβ; details: cited from earlier work
ERRγ [6] = molecular target: T1, ERRγ; details: cited from earlier work
[7] = test system: ERR target genes PGC-1α, PGC-1β, CPT1α and PDK4; experiment: Gene expression; format: cell-based, mouse; details: C2C12 cells, 1 μM of tested compounds, 24 h
How it was run: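 Confluent C2C12 myoblasts (DMEM, 10% FBS, 1% L-glutamine; 2.5 million cells per well) were treated 24 h with test compound in DMSO or with DMSO vehicle, in triplicate groups. Total RNA was column-extracted and 1 μg was reverse-transcribed. Transcripts were quantified by SYBR qPCR, with samples run in duplicate. Relative expression was calculated by ΔΔCt against 36b4 as the reference gene.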

C2C12 cells = experiment: Cell viability assay, FITC Annexin V/PI flow cytometry; format: cell-based; details: 1 and 10 μM, 24 h
How it was run: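 C2C12 mouse myoblasts were kept in DMEM with 10% FBS and 1% L-glutamine. They were seeded at 2.5 million cells per well and grown 24 h to confluence. Cells were exposed 24 h to test compound in DMSO at 1 or 10 μM, with a DMSO-only control, in triplicate. Harvested cells were stained with FITC-Annexin V and propidium iodide and analysed by flow cytometry for live/dead cells.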

Structure (SMILES): O=C(NN=Cc1ccccc1)c1ccccc1 [Compound 10]
ERRγ activity (in words) (ERRγ [1]): complete loss of activity; also recorded: completely inactive
ERRα activity (in words) (ERRα [2]): complete loss of activity; also recorded: completely inactive

ERRγ activity (in words) (ERRγ [1]): completely inactive
ERRα activity (in words) (ERRα [2]): completely inactive
Structure (SMILES): O=C(N/N=C/c1ccccc1[N+](=O)[O-])c1ccccc1 [Compound 34]

Structure (SMILES): CC(C)c1ccc(/C=N/NC(=O)c2ccc(O)cc2)cc1 [GSK4716 (6)]
EC50 (ERRβ [3]; read-out: ERRβ EC50, agonism, co-transfection luciferase reporter): 280 nM
ERRα activity (in words) (ERRα [2]): very weak activity
reported activity on ERRα (ERRα [4]): no observed activity
reported activity on ERRβ (ERRβ [5]): agonist
reported activity on ERRγ (ERRγ [6]): agonist

Structure (SMILES): Cc1ccc(C(=O)N/N=C/c2ccccc2)cc1 [Compound 24, (E)-N’-Benzylidene-4-methylbenzohydrazide]
EC50 (ERRβ [3]): 162 nM
PDK4 transcription [7]: potently upregulated
mRNA levels of PGC-1α [7]: increase the mRNA levels
mRNA levels of PGC-1β [7]: increase the mRNA levels
Cell viability / signs of toxicity (C2C12 cells): No signs of toxicity; also recorded: did not show signs of toxicity

EC50 (ERRγ [1]): 398 nM
EC50 (ERRα [2]): 540 nM
Structure (SMILES): COc1ccc(/C=N/NC(=O)c2ccc(Br)cc2)cc1 [Compound 35, (E)-4-Bromo-N’-(4-methoxybenzylidene)benzohydrazide]
PDK4 transcription [7]: potently upregulated
mRNA levels of PGC-1α [7]: increased the mRNA levels

ERRα activity (in words) (ERRα [2]): no activity
Structure (SMILES): Cc1ccccc1C(=O)NN=Cc1ccccc1 [Compound 23]

ERRγ activity (in words) (ERRγ [1]): moderately potent
ERRα activity (in words) (ERRα [2]): moderately potent
Structure (SMILES): O=C(NN=Cc1ccccc1)c1ccccc1O [Compound 19]

Structure (SMILES): O=C(N/N=C/c1ccccc1O)c1ccccc1O [Compound 36]
ERRγ activity (in words) (ERRγ [1]): inactive

ERRγ activity (in words) (ERRγ [1]): activity was regained
Structure (SMILES): CN(C)c1ccc(C=NNC(=O)c2ccccc2)cc1 [Compound 11]
ERRα activity (in words) (ERRα [2]): no ERRα activity; also recorded: inactive

IC50 (ERRα [2]): 4580 nM
Structure (SMILES): O=C(NN=Cc1ccnc2ccccc12)c1ccccc1 [Compound 46, quinolin-4-ylmethylene benzohydrazide]

Structure (SMILES): O=C(N/N=C/c1cccs1)c1ccccc1 [Compound 42, (E)-N’-(Thiophen-2-ylmethylene)benzohydrazide]
ERRγ activity (in words) (ERRγ [1]): weak agonistic effect
EC50 (ERRβ [3]): 1190 nM
activity toward ERRβ, folds higher than ERRα (ERRβ [3]; from EC50 values): 1.8 folds
PDK4 transcription [7]: potently upregulated
mRNA levels of PGC-1α [7]: increase the mRNA levels
mRNA levels of PGC-1β [7]: increase the mRNA levels
Cell viability / signs of toxicity (C2C12 cells): No signs of toxicity; also recorded: did not show signs of toxicity
ERRα activity (in words) (ERRα [2]): weak agonistic effect

Structure (SMILES): O=C(N/N=C/c1ccccc1[N+](=O)[O-])c1ccc([N+](=O)[O-])cc1 [Compound 38, (E)-4-Nitro-N’-(2-nitrobenzylidene)benzohydrazide]
EC50 (ERRγ [1]): 260 nM
EC50 (ERRα [2]): 646 nM
fold decrease in potency against ERRα (ERRα [2]; compared to 16): ≈ 1.5 fold

ERRγ activity (in words) (ERRγ [1]): weak activity
ERRα activity (in words) (ERRα [2]): weak activity
Structure (SMILES): O=C(NN=Cc1ccccc1O)c1ccc(Cl)cc1 [Compound 31]

Structure (SMILES): Cc1ccccc1C(=O)N/N=C/c1ccccc1O [Compound 29, (E)-N’-(2-Hydroxybenzylidene)-2-methylbenzohydrazide]
EC50 (ERRγ [1]): 254 nM
EC50 (ERRβ [3]): 583 nM
Cell viability / signs of toxicity (C2C12 cells): No signs of toxicity; also recorded: did not show signs of toxicity
EC50 (ERRα [2]): 453 nM

Structure (SMILES): O=C(N/N=C/c1ccccc1O)c1ccccc1O [Compound 27, (E)-2-Hydroxy-N’-(2-hydroxybenzylidene)benzohydrazide]
EC50 (ERRγ [1]): 1650 nM
EC50 (ERRβ [3]): 772 nM
Cell viability / signs of toxicity (C2C12 cells): No signs of toxicity; also recorded: did not show signs of toxicity
EC50 (ERRα [2]): 378 nM
activity toward ERRα, folds higher than ERRβ (ERRα [2]; from EC50 values): ≈ 2 folds
selectivity toward ERRα over ERRγ (ERRα [2]; from EC50 values): > 4 fold

EC50 (ERRγ [1]): 235 nM
EC50 (ERRβ [3]): 123 nM
EC50 (ERRα [2]): 483 nM
Structure (SMILES): Cc1ccc(C(=O)N/N=C/c2ccccc2O)cc1 [Compound 33, (E)-N’-(2-Hydroxybenzylidene)-4-methylbenzohydrazide]

ERRγ activity (in words) (ERRγ [1]): completely inactive
ERRα activity (in words) (ERRα [2]): completely inactive
Structure (SMILES): O=C(NN=Cc1ccccc1O)c1ccccc1 [Compound 13]

Structure (SMILES): O=C(NN=Cc1ccccc1)c1ccc(Br)cc1 [Compound 21]
ERRγ activity (in words) (ERRγ [1]): moderate ERRγ activity; also recorded: very weak
ERRα activity (in words) (ERRα [2]): completely lost ERRα activity; also recorded: inactive

selectivity toward ERRγ over ERRα (ERRγ [1]; from EC50 values): 1.6 fold
fold more potent toward ERRα than 14 (ERRα [2]; compared to 14): ≈ 17 fold
fold increase in potency toward ERRα compared to 15 (ERRα [2]; compared to 15): > 6 fold
Structure (SMILES): O=C(N/N=C/c1ccccc1[N+](=O)[O-])c1ccccc1 [Compound 16, (E)-N’-(2-Nitrobenzylidene)benzohydrazide]
PDK4 transcription [7]: potently upregulated
expression of CPT1α [7]: significantly increased the expression
